bCat nuc transl – beta-catenin nuclear translocation modulation; AID 1665; 0.3% of 190,000 active; nuclear translocation activity, % at 5 µM; HeLa beta-catenin nuclear translocation, immunofluorescence imaging;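 active means nuclear translocation activity above 50% at 5 µM, with a well cell count of 50 or more; inconclusive means wells under 50 cells across six images, flagged as toxic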;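 further: per-cell ratio of nuclear to cytoplasmic median beta-catenin stain intensity; plate controls were DMSO negative control for no effect and GSK-3 inhibitor IX positive control for full effect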
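System: Human HeLa cells, endogenous beta-catenin | Compound dosing: 5 µM primary, 0.02–20 µM confirmation | Timing: 24 h compound exposure at 37°C, 5% CO2 | Measured by: Fluorescence imaging of beta-catenin antibody stain plus DAPI | Read-out basis: % activation of per-cell nuclear versus cytoplasmic median beta-catenin signal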
Cl transport mod – KCC2 (human) Cl- transport modulation; B-score of Tl+ flux slope (higher = more flux/activation; lower = inhibition) at 10 µM; AID 1456; 2.2% of 190,000 active; KCC2 cells, thallium flux FluoZin-2 fluorescence; Q9H2X9;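 active means thallium flux slope and its plate-corrected score both differing from the plate sample mean at a set confidence after two filtering rounds, in either direction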;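 further: slope of fluorescence scaled to starting intensity during 10 to 20 s after thallium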
MT stabilize HCS – stabilizes microtubules in HeLa cells; AID 2205; % tubulin-high responders, % at 10 µM; HeLa tubulin immunostaining HCS, 24 h; share of cells brighter than vehicle mean+2SD; 0.83% of 200,000 active;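 active means plate Z-score above 3 for both tubulin-high and condensed-nucleus cell shares, with cell loss under 80%, at 10 µM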;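 further: anti alpha tubulin signal scored within the nucleus-defined area of each cell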
WT yeast gro inh – growth inhibition of WT yeast, mitochondrial fusion screen; 2.1% of 190,000 active; inhibition, % at 10 µM; mitochondrial fusion phenotypic screen, WT strain; AID 1362; in the data active means inhibition above about 58%; tested in S. cerevisiae
Pf gametocyte – inhibitors of late stage P. falciparum gametocyte viability; P. falciparum stage V gametocytes, ATP luminescence, 24 h; inhibition, % at 10.9 µM; 0.065% of 150,000 active; AID 743093;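 active means inhibition above the mean plus 3 SD of compounds within the control limits, set per campaign, cut at about 38% in these data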;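 further: 0% = DMSO wells and 100% = medium only without gametocytes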
Numbers without * were called inactive; i = inactive; ? = inconclusive; / = no result given. Only some compounds are listed: those with a hit (about 4% of all), similar ones and a draw of the others.

SMILES	bCat nuc transl	Cl transport mod	MT stabilize HCS	WT yeast gro inh	Pf gametocyte
CN(CC(=O)Nc1ccc(Cl)c(C(F)(F)F)c1)C(=O)/C=C/c1ccco1	-2.6	-1.31	1.8	16.3	57.0*
CCOC(=O)c1cnc(-n2nc(C)cc2C)nc1NC	-3.6	0.544	4.7	-37.5	-24.3
CCC(C)n1cnc2c(c1=O)c1nc3ccccc3nc1n2Cc1ccc(OC)cc1 (stereo unspecified)	4.2	-1.17	1.2	65.3*	-0.4
Cc1cccc(N2CCN(C(=O)CCCSc3nc4ccccc4[nH]3)CC2)c1C	0.7	-0.378	3.2	2.3	/
COc1ccc(C(C)=O)cc1CSc1nnc(Nc2ccccc2C)s1	2.0	-1.18	1.8	11.9	3.0
Cc1cc(C(=O)Nc2ccccc2N2CCCCC2)no1	-3.7	0.383	/	/	11.0
CC(C)c1ccc(-c2cc(C(=O)N3N=C(C(F)F)CC3(O)C(F)F)c3ccccc3n2)cc1 (stereo unspecified)	1.1	-0.422	2.7	87.4*	-4.6
CCOC(=O)c1c(C)n(-c2ccc(C)cc2)c2ccc(OCC(O)CN3CCN(C)CC3)cc12 (stereo unspecified)	13.9	0.423	3.7	92.3*	14.0
COc1ccccc1/C=C/C=N/NC(=O)c1cccs1	0.1	-0.542	/	/	0.2
OC(COc1ccccc1)Cn1c2ccccc2c2ccccc21 (stereo unspecified)	-3.9	-0.0294	3.3	80.0*	/
CCOc1ccc2c(c1)OC(c1ccc(C)cc1)(C(F)(F)F)NC2=O (stereo unspecified)	-2.1	1.75	6.2	60.5*	7.0
CN(C)c1ccc(/C=N/n2c(-c3cccnc3)n[nH]c2=S)cc1	-0.2	0.825	3.6	-17.5	2.5
Nc1c(C(=O)N2CCOCC2)sc2nc3c(cc12)CCC3	0.3	/	1.4	-10.2	10.8
COc1ccccc1CNC(=O)C1CC2Cn3c(nc4cc(Cl)c(Cl)cc43)C2N1C (stereo unspecified)	/	/	/	/	-12.2
Cc1ccccc1OCC(=O)Nc1ccccc1N1CCC(C)CC1	-0.2	0.349	3.0	65.2*	32.0
O=C(NNC(=S)Nc1ccccc1)c1cc(-c2cccnc2)nc2ccccc12	-0.7	-1.04	1.4	24.7	-5.8
CC(C)NC(=O)c1cc2ccccc2o1	0.9	-0.0155	3.5	0.5	-36.1
CCCCOc1ccccc1NC(=O)Cn1c(-c2nonc2N)nc2ccccc21	0.5	-1.03	27.4*	1.4	/
Cn1c(CC(=O)c2ccc(Br)cc2)[n+](C)c2ccccc21	0.9	-1.12	2.6	-9.6	/
CCCc1ccc(Oc2cn[nH]c2-c2ccc(O)c(C)c2O)cc1	4.5	0.269	4.0	82.7*	/
Cc1nnc(SCC(=O)N2c3ccccc3C(C)(c3ccccc3)CC2(C)C)s1 (stereo unspecified)	-2.7	-0.825	4.1	40.4	-3.4
CCc1cccc(C)c1NC(=S)NCCc1c(C)[nH]c2ccc(C)cc12	-2.1	-1.35	3.6	61.7*	/
O=C(CC12CC3CC(CC(C3)C1)C2)NC1CC1	/	/	/	/	13.9
CN(C)/C=C(\c1cnc(Cl)s1)S(=O)(=O)c1ccccc1	0.7	-0.861	3.5	9.6	-14.5
COc1ccc(OC)c(C(=O)NC(CC(N)=O)c2ccc(NCCN3CCCCC3)c([N+](=O)[O-])c2)c1 (stereo unspecified)	/	/	/	/	-36.3
SMILES	bCat nuc transl	Cl transport mod	MT stabilize HCS	WT yeast gro inh	Pf gametocyte
CN(C)CCNC=C(C(=O)Nc1ccc(Cl)cc1Cl)C(=O)Nc1ccc(Cl)cc1Cl	0.8	/	1.6	97.5*	-3.7
CCn1cc(/C=N/NS(=O)(=O)c2ccc(OC)cc2)c(C)n1	/	0.19	1.6	-47.6	-6.0
CCc1ccccc1NC(=S)N1CCN(c2cccc(OC)c2)CC1	/	/	/	/	-1.1
COc1cc2c(cc1NC(=O)CSCC(=O)O)oc1ccccc12	-7.4	-1.9	2.8	14.7	-1.0
CN(C)C(=O)/C(C#N)=C\c1cc(Br)c(Sc2ccc(Cl)cc2)o1	-1.5	-1.28	2.3	88.0*	/
O=C(CCl)Nc1cccc(S(=O)(=O)N2CCCCCC2)c1	31.2	-1.42	12.9*	-2.2	/
Cc1cccc(Nc2ncnc3ccc(Br)cc23)c1	-0.6	-0.64	2.6	34.6	-14.5
O=C(NC(=S)Nc1ccc(C(F)(F)F)cc1)c1csnn1	-0.4	66.6*	4.4	2.8	11.2
Cc1cccc(C2(c3cccc(C)c3)CC2C(=O)Nc2ccc([N+](=O)[O-])cc2O)c1 (stereo unspecified)	-3.0	-0.645	2.8	92.4*	12.7
COc1cc(/C=C2/SC(=S)NC2=O)ccc1OS(=O)(=O)c1ccc(C)cc1	-0.7	80.2*	3.0	73.4*	/
O=C(Nc1ccc(Cl)c(Cl)c1)Nc1ccc(Br)cc1F	4.7	1.38	2.6	81.3*	/
CC1=CC(=O)C=C(C)C1=NOc1ccccc1[N+](=O)[O-]	/	0.44	2.6	17.4	-6.0
COc1ccc(-c2csc(Nc3ncccc3C)n2)cc1	-0.9	-0.404	3.4	75.7*	/
CC1CCCCN1c1nnc(NC(=O)c2cc(-c3ccc(Br)cc3)on2)s1 (stereo unspecified)	-0.3	2.43	6.8	68.2*	/
CC1CC(C)CN(c2ncnc3c2cnn3-c2ccc(Cl)cc2)C1 (stereo unspecified)	3.5	-0.00546	3.1	61.6*	/
O=C(Nc1ccc(Oc2cccc3ccccc23)cc1)c1ccco1	/	-1.63	4.8	79.4*	-4.5
Cc1ccc(C2CCN(C(=S)Nc3cccc(C)c3)C2)cc1 (stereo unspecified)	0.1	-1.43	3.2	77.9*	-7.4
CCc1nc(N2CCCCC2C)c2oc3ccccc3c2n1 (stereo unspecified)	113.7*	0.197	31.3*	-18.4	/
COc1ccc(S(=O)(=O)Cc2ccc(C(=O)N3CCN(c4cccc(C)c4)C(C)C3)o2)cc1 (stereo unspecified)	/	/	24.0*	17.6	/
CNC(=S)Nc1sc2c(c1C(=O)OC)CCC2	-2.5	52.2*	3.0	12.0	-21.2
O=C(Nc1ccccc1Cl)c1ccccc1Oc1ccc(C(F)(F)F)cc1[N+](=O)[O-]	-0.2	-0.873	3.1	83.2*	-6.9
CC(C(=O)NCc1cccnc1)c1ccc([N+](=O)[O-])cc1 (stereo unspecified)	/	/	/	/	-2.5
O=C1c2ccccc2C(=O)c2cc(S(=O)(=O)Nc3ccccc3)ccc21	-1.0	-0.081	2.3	72.0*	-4.7
CCOc1ccc(C(=O)n2cnnc2N)cc1	0.1	0.13	/	/	-1.0
Cc1cc(C)nc(SCc2nnc(SCC(=O)Nc3nccs3)n2Cc2ccco2)n1	-3.1	-1.77	7.7	-3.1	/
O=C1CN(C(=O)CSc2nc3ccccc3c(=O)n2Cc2ccc(F)cc2)c2ccccc2N1	/	19.1*	4.7	-31.5	/
COc1ccc(NC(=O)c2cc(CC(C)C)nc3ccccc23)cc1	/	/	/	/	3.9
Cc1ccc(C2=NC3(CCCCC3)NC2=S)cc1	1.9	2.36	1.6	2.6	-16.2
Cc1ccc2cc(CN(Cc3cccs3)C(=O)c3ccco3)c3nnnn3c2c1C	0.6	-0.192	4.1	58.5*	/

High-throughput results as filed in PubChem BioAssay.
